Calls of active or inactive are those of the source. The rule behind the calls is not given here.
Experiments:
Enterovirus C [1] = assay: Activity at Poliovirus RNA-dependent RNA polymerase assessed as incorporation into opposite uracil and cytosine of viral RNA by denaturing PAGE analysis
Outline: (§1)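 Pre-assembled PV 3Dpol–sym/sub primer/template (32P end-labelled) complex formed for 3 min at 30 °C. Reaction at 30 °C in 50 mM HEPES pH 7.5 with 10 mM 2-mercaptoethanol, 5 mM MgCl2, 1 µM 3Dpol, 0.5 µM duplex RNA and 0.5 mM NTP, started by adding nucleotide. Stopped at 1, 5 or 10 min, run on denaturing PAGE, phosphorimaged, and expressed as % incorporation relative to the natural NTP.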

Enterovirus C [2] = assay: Activity at Poliovirus RNA-dependent RNA polymerase assessed as incorporation into opposite cytosine of viral RNA after 30 mins by denaturing PAGE analysis
Enterovirus C [3] = assay: Activity at Poliovirus RNA-dependent RNA polymerase assessed as incorporation into opposite adenine and guanine of viral RNA by denaturing PAGE analysis; outline: as §1
[4] = Binding affinity to Poliovirus RNA-dependent RNA polymerase; parameters: species or system Enterovirus C; details: read-out: Kd(app)
[5] = Cytotoxicity against human HeLaS3 cells after 24 hrs by celltiter-glo assay; assay type: cell-based; details: HeLa S3, 24 h
Outline: (§2)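 HeLa S3 cells (4 × 10^3/well, plated 24 h before) exposed to a nucleoside concentration series at 37 °C, final 0.1% DMSO, for 7, 24 or 48 h. Cells PBS-washed; viability read as ATP-dependent luminescence (CellTiter-Glo) after 10 min at 22 °C. IC50 from a four-parameter fit of luminescence vs concentration.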

Enterovirus C [6] = assay: Antiviral activity against Poliovirus infected in human HeLaS3 cells assessed as inhibition of viral replication treated 1 hr before infection measured after 2 days; assay type: functional, organism-based; details: HeLa S3
Outline: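 HeLa S3 cells (1 × 10^5, plated 1 day prior) pretreated 1 h at 37 °C with nucleoside in 0.1% DMSO media, then infected with 1 × 10^6 PFU PV in PBS for 15 min at room temperature. Refed with nucleoside-containing media and infected 6 h at 37 °C. Cell-associated virus released by 3 freeze-thaw cycles and titered by plaque assay on HeLa S3 under 1% agarose for 2 days, with crystal violet stain. IC50 from a four-parameter fit.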

[7] = Cytotoxicity against human HeLaS3 cells after 7 hrs by celltiter-glo assay; assay type: cell-based; details: HeLa S3, 7 h; outline: as §2
[8] = Cytotoxicity against human HeLaS3 cells after 48 hrs by celltiter-glo assay; assay type: cell-based; details: HeLa S3, 48 h; outline: as §2
dengue virus type 2 [9] = assay: Antiviral activity against Dengue virus type 2 in BHK-21 cells assessed as inhibition of viral replication after 24 hrs by luciferase assay; assay type: functional, organism-based; details: BHK-21, 24 h
Outline: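 BHK-21 cells stably carrying a luciferase DENV2 replicon, grown in DMEM/F-12 with 10% FBS. Seeded 24 h ahead, then exposed for 24 h to a nucleoside concentration series in media with 1% DMSO. Cells PBS-washed and lysed; luciferase luminescence read on the lysate.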

dengue virus type 2 [10] = assay: Antiviral activity against Dengue virus type 2 in Vero cells assessed as inhibition of viral RNA replication […] by RT-PCR analysis; assay type: functional, organism-based
dengue virus type 2 [11] = assay: Antiviral activity against Dengue virus type 2 in Vero cells assessed as inhibition of viral replication after 6 days using neutral red dye by plaque assay; assay type: functional, organism-based; details: 144 h
Outline: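 Cells infected with DENV2, then treated for 24 h at 37 °C with a concentration series in 1% DMSO media. Supernatant overlaid with 0.9% low-melting agarose in EMEM/0.5% FBS for 6 days at 37 °C, then a second agarose layer with 0.015% neutral red added overnight. Plaques counted as PFU/ml; IC50 from a four-parameter fit of titer vs concentration.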

[12] = Cytotoxicity against human HeLaS3 cells at 100 uM after 24 hrs by celltiter-glo assay; assay type: cell-based; details: HeLa S3, 24 h
Outline: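 HeLa S3 cells (4 × 10^3/well) treated 24 h at 37 °C in 0.1% DMSO. Viability measured as ATP luminescence (CellTiter-Glo) after PBS wash, read after 10 min at 22 °C, and reported as % viable cells.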

SMILES	Kd [4] [µM]	IC50 [5] [µM]	IC50 (Enterovirus C [6]) [µM]	IC50 [7] [µM]	IC50 [8] [µM]	IC50 (dengue virus type 2 [9]) [µM]	also measured
Cc1ncnc2c1ccn2[C@@H]1O[C@H](COP(=O)(O)OP(=O)(O)OP(=O)(O)O)[C@@H](O)[C@H]1O	120	–	–	–	–	–	Activity (Enterovirus C [1]): Active; Activity (Enterovirus C [2]): 60%; Activity (Enterovirus C [3]): inactive
Cc1ncnc2c1ncn2[C@@H]1O[C@H](COP(=O)(O)OP(=O)(O)OP(=O)(O)O)[C@@H](O)[C@H]1O	170	–	–	–	–	–	Activity (Enterovirus C [1]): Active; Activity (Enterovirus C [2]): 40%; Activity (Enterovirus C [3]): inactive
Nc1ncnc2c1ccn2[C@@H]1O[C@H](CO)[C@@H](O)[C@H]1O [TUBERCIDIN]	–	0.819	0.03	1.44	0.4	–	–
COC[C@H]1O[C@@H](n2ccc3c(C)ncnc32)[C@H](O)[C@@H]1O	–	> 100	> 10	> 100	> 100	> 10	–
Cc1ncnc2c1ncn2[C@@H]1O[C@H](CO)[C@@H](O)[C@H]1O	–	6.68	1.01	17.7	2.2	5.46	–
Cc1ccnc2c1ncn2[C@@H]1O[C@H](CO)[C@@H](O)[C@H]1O	–	> 100	> 10	> 100	> 10	> 10	–
Cc1nccc2c1ncn2[C@@H]1O[C@H](CO)[C@@H](O)[C@H]1O	–	> 100	> 10	> 100	> 100	> 10	–
NC(=O)c1ncn([C@@H]2O[C@H](COP(=O)(O)OP(=O)(O)OP(=O)(O)O)[C@@H](O)[C@H]2O)n1 [RTP]	496	–	–	–	–	–	–
Nc1ncnc2c1ncn2[C@@H]1O[C@H](COP(=O)(O)OP(=O)(O)OP(=O)(O)O)[C@@H](O)[C@H]1O [ADENOSINE TRIPHOSPHATE]	134	–	–	–	–	–	–
Cc1ncnc2c1ccn2[C@@H]1O[C@H](CO)[C@@H](O)[C@H]1O	–	–	0.011	> 100	0.224	0.877	IC50 (dengue virus type 2 [10]): 0.039 µM; IC50 (dengue virus type 2 [11]): 0.062 µM; IC50 [12]: 0.986 µM

— ChEMBL document CHEMBL1269004, “Synthesis of a 6-methyl-7-deaza analogue of adenosine that potently inhibits replication of polio and dengue viruses” (J Med Chem, 2010)
